Data on ten compounds can be found in ChEMBL document CHEMBL1165965, “Synthesis and structure-activity relationships of 1,2,3,4-tetrahydropyrido[2,3-b]pyrazines as potent and selective inhibitors of the anaplastic lymphoma kinase” (Bioorg Med Chem, 2010).

Assay [1] deals with T1, Tyrosine-protein kinase ZAP-70 (Homo sapiens) (UniProt P43403).
T1 sequence (whole entry): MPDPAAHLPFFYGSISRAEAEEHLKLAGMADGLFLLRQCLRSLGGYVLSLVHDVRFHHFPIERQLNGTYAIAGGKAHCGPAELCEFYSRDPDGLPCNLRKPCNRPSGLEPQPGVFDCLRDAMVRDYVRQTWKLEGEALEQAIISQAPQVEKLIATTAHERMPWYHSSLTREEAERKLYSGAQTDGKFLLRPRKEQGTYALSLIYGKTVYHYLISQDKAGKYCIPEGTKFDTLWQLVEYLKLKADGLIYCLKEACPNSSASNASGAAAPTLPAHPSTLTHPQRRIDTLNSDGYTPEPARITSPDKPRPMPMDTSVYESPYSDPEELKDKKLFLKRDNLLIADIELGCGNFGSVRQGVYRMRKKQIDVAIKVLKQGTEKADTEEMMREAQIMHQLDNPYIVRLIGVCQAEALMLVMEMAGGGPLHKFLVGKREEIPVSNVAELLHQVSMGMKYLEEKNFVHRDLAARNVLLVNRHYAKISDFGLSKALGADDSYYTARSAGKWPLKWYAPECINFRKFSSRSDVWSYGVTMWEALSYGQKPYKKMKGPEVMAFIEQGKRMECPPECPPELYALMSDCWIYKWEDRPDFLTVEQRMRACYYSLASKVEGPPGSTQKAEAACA
Briefly: Inhibition of ZAP70 at 1 uM.

Assay [2] concerns the target SRSF protein kinase 1 (Homo sapiens) (UniProt Q96SB4). Briefly: Inhibition of SRPK1 at 1 uM.
Assay [3] addresses Glycogen synthase kinase-3 beta (Homo sapiens) (UniProt P49841). Kind of assay: Inhibition of GSK3B at 1 uM. In outline:
(§1)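 Single-concentration screen on the Ambit KINOMEscan platform, run against a panel of 250–400 kinases. Per-kinase inhibition was also summarized as S(90), the fraction of kinases inhibited by more than 90%.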

Assay [4] concerns the target ALK tyrosine kinase receptor (Homo sapiens, UniProt Q9UM73). Briefly: Inhibition of ALK by time-resolved fluorescence assay. The method in brief: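 Baculovirus-expressed ALK (30 ng/ml) on plates coated with GST–PLC-gamma substrate in TBS. Reaction ran 15 min at 37 °C. Europium-labeled anti-phosphotyrosine antibody was added for 1 h at 37 °C, then enhancement solution for 30 min, and TRF was read. IC50 came from a variable-slope sigmoidal fit of % inhibition vs log concentration.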

Assay [5] concerns the target T2, Serine/threonine-protein kinase STK11 (Homo sapiens) (UniProt Q15831).
T2 sequence (whole entry): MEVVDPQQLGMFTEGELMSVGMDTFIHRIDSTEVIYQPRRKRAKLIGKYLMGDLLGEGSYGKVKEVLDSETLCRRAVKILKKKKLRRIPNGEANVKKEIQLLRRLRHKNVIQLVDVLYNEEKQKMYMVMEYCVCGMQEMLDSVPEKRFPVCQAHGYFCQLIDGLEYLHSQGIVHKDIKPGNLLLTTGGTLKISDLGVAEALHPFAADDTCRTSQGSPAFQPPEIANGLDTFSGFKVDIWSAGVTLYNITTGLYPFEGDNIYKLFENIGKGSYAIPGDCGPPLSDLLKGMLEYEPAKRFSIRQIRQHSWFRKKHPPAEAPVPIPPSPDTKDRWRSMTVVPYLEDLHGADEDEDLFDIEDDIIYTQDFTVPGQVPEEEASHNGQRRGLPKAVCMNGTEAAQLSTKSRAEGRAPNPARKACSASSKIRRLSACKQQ
Briefly: Inhibition of LKB1 at 1 uM. In outline:
as §1

The target in assay [6] is NT-3 growth factor receptor (Homo sapiens) (UniProt Q16288). Kind of assay: Inhibition of TRKC at 1 uM.
Assay [7] addresses T3, TGF-beta receptor type-1 (Homo sapiens) (UniProt P36897).
T3 sequence (whole entry): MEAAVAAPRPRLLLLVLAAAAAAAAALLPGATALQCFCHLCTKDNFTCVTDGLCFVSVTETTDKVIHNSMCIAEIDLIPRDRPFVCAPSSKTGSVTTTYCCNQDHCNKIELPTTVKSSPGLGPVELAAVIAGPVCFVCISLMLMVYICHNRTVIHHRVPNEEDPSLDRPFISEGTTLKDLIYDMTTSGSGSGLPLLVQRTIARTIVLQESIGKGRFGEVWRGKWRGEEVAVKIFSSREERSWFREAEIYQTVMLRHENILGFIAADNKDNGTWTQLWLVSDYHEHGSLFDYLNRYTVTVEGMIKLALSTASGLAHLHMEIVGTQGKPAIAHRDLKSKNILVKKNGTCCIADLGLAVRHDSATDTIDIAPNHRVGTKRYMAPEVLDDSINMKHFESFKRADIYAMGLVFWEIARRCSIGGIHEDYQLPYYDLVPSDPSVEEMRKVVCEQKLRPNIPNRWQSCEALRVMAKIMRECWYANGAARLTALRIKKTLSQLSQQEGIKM
Briefly: Inhibition of TGFBR1 at 1 uM.

Assay [8] has as its target Cyclin-dependent kinase 15 (Homo sapiens) (UniProt Q96Q40). Kind of assay: Inhibition of PFTAIRE2 at 1 uM.
In assay [9] the target is Myosin light chain kinase, smooth muscle (Homo sapiens) (UniProt Q15746). Briefly: Inhibition of MLCK at 1 uM.

The structures appear in SMILES notation. pIC50: −log10 of the molar value.

Sequence of SRSF protein kinase 1 (Homo sapiens) (Q96SB4 whole entry): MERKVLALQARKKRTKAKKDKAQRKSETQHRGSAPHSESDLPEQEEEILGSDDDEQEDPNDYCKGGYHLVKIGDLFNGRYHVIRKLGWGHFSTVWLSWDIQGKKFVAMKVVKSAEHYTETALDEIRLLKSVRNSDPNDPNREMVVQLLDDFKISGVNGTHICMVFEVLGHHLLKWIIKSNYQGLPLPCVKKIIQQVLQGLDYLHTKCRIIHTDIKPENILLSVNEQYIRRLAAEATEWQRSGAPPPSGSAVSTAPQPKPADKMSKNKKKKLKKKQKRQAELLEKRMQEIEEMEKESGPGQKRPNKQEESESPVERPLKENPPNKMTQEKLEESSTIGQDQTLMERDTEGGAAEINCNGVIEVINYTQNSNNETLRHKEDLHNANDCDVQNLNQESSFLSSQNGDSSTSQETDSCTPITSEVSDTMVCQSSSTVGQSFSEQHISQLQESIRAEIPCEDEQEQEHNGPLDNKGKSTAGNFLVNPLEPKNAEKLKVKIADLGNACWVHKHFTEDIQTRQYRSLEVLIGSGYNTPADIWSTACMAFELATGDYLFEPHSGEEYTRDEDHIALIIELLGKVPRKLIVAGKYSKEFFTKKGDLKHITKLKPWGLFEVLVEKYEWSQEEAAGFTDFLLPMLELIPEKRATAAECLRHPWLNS
Sequence of ALK tyrosine kinase receptor (Q9UM73 whole entry): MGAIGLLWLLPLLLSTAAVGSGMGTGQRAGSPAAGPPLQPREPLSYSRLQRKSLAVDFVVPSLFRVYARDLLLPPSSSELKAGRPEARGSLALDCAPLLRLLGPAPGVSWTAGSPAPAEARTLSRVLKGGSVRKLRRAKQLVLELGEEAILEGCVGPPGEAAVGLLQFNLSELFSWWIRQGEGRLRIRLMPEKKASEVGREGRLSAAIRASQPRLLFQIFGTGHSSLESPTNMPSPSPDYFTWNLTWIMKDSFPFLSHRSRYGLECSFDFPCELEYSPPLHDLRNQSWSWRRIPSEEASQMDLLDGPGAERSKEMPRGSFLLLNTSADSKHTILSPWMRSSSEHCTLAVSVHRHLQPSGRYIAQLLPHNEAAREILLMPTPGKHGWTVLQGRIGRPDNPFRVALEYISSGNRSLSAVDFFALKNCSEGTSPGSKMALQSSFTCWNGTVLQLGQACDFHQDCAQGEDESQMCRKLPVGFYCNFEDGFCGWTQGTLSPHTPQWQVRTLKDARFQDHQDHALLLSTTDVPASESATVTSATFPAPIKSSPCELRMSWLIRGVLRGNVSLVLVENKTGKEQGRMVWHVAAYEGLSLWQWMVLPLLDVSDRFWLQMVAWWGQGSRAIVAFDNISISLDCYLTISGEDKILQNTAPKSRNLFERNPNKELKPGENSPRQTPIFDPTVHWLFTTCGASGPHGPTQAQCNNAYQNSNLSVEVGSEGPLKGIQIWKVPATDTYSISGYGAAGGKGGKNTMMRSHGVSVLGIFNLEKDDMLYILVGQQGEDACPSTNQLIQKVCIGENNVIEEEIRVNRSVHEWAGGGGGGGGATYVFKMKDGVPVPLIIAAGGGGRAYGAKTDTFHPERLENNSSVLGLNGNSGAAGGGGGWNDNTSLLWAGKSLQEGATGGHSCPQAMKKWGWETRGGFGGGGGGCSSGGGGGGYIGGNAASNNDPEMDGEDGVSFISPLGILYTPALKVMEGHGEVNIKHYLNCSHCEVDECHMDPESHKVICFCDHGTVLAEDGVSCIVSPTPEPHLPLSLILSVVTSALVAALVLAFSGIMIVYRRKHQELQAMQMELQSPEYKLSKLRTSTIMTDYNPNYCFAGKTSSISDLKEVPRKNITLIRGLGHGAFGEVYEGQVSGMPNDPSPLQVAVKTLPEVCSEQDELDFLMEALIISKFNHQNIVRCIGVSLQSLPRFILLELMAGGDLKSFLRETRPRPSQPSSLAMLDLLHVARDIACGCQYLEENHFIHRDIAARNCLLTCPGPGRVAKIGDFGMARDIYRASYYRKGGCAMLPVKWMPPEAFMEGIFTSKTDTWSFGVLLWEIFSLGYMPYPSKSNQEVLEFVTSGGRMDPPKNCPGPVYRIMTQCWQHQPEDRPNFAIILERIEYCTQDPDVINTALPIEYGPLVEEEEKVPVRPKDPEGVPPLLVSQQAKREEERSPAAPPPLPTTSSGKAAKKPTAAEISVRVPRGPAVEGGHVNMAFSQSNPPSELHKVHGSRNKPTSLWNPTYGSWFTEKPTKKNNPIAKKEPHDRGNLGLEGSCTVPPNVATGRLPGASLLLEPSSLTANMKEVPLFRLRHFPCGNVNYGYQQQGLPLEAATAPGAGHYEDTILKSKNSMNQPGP
Sequence of NT-3 growth factor receptor (Homo sapiens) (Q16288 32-839 limits assumed): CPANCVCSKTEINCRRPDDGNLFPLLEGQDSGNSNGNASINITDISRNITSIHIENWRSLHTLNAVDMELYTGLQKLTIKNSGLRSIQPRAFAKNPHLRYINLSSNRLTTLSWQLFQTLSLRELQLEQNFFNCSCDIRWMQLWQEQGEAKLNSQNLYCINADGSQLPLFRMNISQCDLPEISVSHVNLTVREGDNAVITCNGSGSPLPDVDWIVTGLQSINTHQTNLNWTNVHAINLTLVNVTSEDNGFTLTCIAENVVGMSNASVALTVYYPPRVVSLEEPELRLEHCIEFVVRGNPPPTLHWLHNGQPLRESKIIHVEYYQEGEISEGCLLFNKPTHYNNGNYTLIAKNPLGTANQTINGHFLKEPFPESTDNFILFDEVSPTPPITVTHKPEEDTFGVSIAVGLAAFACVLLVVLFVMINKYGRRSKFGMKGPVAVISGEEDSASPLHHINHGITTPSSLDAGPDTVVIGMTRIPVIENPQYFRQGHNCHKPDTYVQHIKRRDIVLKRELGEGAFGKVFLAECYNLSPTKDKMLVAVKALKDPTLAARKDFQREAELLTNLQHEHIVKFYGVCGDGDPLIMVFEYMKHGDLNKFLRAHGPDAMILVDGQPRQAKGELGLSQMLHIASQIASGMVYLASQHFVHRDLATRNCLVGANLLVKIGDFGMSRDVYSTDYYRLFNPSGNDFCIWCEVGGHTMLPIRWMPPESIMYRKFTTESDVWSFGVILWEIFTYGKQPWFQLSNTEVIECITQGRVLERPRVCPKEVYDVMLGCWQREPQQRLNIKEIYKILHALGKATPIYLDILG
Sequence of Glycogen synthase kinase-3 beta (Homo sapiens) (P49841 whole entry, looked up): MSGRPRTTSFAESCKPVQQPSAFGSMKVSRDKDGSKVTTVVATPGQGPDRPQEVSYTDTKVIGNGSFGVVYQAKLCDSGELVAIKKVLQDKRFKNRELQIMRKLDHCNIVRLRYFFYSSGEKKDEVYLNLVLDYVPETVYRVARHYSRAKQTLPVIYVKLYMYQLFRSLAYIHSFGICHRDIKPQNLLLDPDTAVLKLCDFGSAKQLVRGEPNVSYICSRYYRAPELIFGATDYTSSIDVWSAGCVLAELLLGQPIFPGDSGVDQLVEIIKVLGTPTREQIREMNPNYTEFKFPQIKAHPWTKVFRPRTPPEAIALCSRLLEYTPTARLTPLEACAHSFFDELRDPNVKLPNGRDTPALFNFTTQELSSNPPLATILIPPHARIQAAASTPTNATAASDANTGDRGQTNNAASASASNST
Sequence of Cyclin-dependent kinase 15 (Homo sapiens) (Q96Q40 whole entry): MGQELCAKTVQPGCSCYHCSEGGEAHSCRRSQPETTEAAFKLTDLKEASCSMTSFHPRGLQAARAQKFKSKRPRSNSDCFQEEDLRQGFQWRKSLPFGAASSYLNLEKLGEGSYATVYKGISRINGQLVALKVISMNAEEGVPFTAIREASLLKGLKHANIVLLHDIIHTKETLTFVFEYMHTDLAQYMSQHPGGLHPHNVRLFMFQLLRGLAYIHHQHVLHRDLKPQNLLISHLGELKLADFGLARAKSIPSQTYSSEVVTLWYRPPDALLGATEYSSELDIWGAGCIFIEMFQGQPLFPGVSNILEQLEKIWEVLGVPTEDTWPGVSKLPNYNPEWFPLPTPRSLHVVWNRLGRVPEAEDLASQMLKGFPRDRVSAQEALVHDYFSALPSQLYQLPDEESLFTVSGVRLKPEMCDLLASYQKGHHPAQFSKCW

As to `O=C(c1ccc(-c2cnc3c(c2)N(Cc2cc(Cl)ccc2C(F)(F)F)CCN3)cc1)N1CCCCC1`, the inhibition in assay [1], in [2], in assay [3], in assay [5], in assay [6] and in [7] was under 50% throughout. This compound gave a pIC50 in [4] of 6.92.

`CN1CCN(c2ccc(-c3cnc4c(c3)N(Cc3c(F)ccc(F)c3Cl)CCN4)cn2)CC1`: the inhibition in [8], in [9], in assay [1], in assay [2], in assay [3] and in assay [5] was under 50% throughout. The inhibition in assay [6] and in assay [7] was under 50% throughout.

`COC1CCN(C(=O)c2ccc(-c3cnc4c(c3)N(Cc3cc(Cl)ccc3C(F)(F)F)CCN4)cc2)CC1`: the inhibition in assay [1], in assay [2], in assay [3], in assay [5], in assay [6] and in assay [7] was under 50% each time. Further, the pIC50 in [4] is 7.40.

Take `O=C(O)c1ccc(-c2cnc3c(c2)N(Cc2cc(Cl)ccc2C(F)(F)F)CCN3)cc1`: the inhibition in assay [1], in [2], in [3], in assay [5], in [6] and in assay [7] was under 50% each time. The pIC50 in [4] is 5.89.

Consider `FC(F)(F)c1ccc(Cl)cc1CN1CCNc2ncc(-c3ccnc(N4CCNCC4)c3)cc21`, for which the inhibition in assay [8], in assay [9], in assay [1], in assay [2], in [3] and in assay [5] was under 50% throughout. Besides, the inhibition in assay [6] and in assay [7] was under 50% in each case. The pIC50 in [4] is 8.00.

Consider `CN1CCN(c2ccc(-c3cnc4c(c3)N(Cc3cc(Cl)ccc3Cl)CCN4)cn2)CC1`, for which the inhibition in [8], in assay [9], in assay [1], in [2], in assay [3] and in assay [5] was under 50% throughout. Further, the inhibition in [6] and in assay [7] was under 50% throughout. In [4], the pIC50 was 7.96.

For `O=C(c1ccc(-c2cnc3c(c2)N(Cc2cc(Cl)ccc2C(F)(F)F)CCN3)cc1)N1CCC(N2CCCC2)CC1`, the inhibition in [1], in assay [2], in assay [3], in [5], in [6] and in assay [7] was under 50% each time. This compound showed a pIC50 in [4] of 8.00.

`CN1CCN(c2ccc(-c3cnc4c(c3)N(Cc3cc(Cl)ccc3C(F)(F)F)CCN4)cn2)CC1`: the inhibition in assay [8], in assay [9], in assay [1], in [2], in assay [3] and in assay [5] was under 50% in each case. For the same compound, the inhibition in assay [6] and in assay [7] was under 50% throughout.

In the case of `CC(=O)N1CCN(c2cc(-c3cnc4c(c3)N(Cc3cc(Cl)ccc3C(F)(F)F)CCN4)ccn2)CC1`, the inhibition in [8], in assay [9], in assay [1], in [2], in assay [3] and in [5] was under 50% each time. The inhibition in [6] and in assay [7] was under 50% throughout. In addition, in assay [4], the pIC50 was 7.77.

Regarding `CN1CCN(c2ccc(-c3cnc4c(c3)N(Cc3cc(F)ccc3F)CCN4)cn2)CC1`, the inhibition in [8], in assay [9], in [1], in assay [2], in [3] and in assay [5] was under 50% throughout. The inhibition in [6] and in assay [7] was under 50% each time. The same compound showed a pIC50 in [4] of 7.48.

As usually defined, the inhibition is the share of the control response that was lost under treatment. As a reminder, the pIC50 is the IC50 on a negative log10 scale, so that one unit is a factor of ten. Low readings indicate a high IC50, high ones a low IC50.
